Rows were chosen to be rich in hits. Some 2.4% of all compounds tested hit in one or more screens of this group.
LANA-H2A inh: blocks KSHV LANA binding to histone H2A/H2B; Q9QR71; cell-free LANA-H2A/H2B peptide, fluorescence polarization; inhibition, % (no concentration beside the values); 0.6% of 320,000 active; in the data active means inhibition mostly above about 10%, no sharp cut-off; inactive means mostly below about 6.7%
Runt-CBFb FRET: inhibitors of human RUNX1 Runt domain binding to CBFb; Q01196+Q13951; Cerulean-Runt/Venus-CBFb FRET ratio 530/480, 1 h; inhibition, % at 20 µM; 0.46% of 220,000 active; AID 1496;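 active means inhibition over about 50% at 20 µM in the single-dose screen, limit read from the data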
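test system = Cerulean-Runt domain fusion protein, energy donor | probe or stimulus = Venus-CBFb binding partner, 100 nM | incubation = two 1 h room-temperature incubations shielded from light | detection = fluorescence energy transfer, 422 nm excitation, 530/480 nm emission | measure = loss of energy transfer signal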
EBV gp42 inh: blocks Epstein-Barr virus glycoprotein 42 binding; Q1HVG2; Fluorescence polarization binding assay, mP read-out; inhibition, % (tested at 21.74 µM); 0.42% of 220,000 active; AID 1085; in the data active means inhibition above about 50%
Target sequence (Q1HVG2 whole entry, looked up): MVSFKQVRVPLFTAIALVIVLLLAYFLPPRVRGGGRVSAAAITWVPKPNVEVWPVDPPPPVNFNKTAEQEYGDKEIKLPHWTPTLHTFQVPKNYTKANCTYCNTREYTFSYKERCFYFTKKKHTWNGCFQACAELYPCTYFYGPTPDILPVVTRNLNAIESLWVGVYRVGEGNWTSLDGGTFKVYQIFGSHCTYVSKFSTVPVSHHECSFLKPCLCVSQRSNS
RanGTP-Imp inh: disruptors of Ran-importin-beta complex formation – biochemical, FRET, CFP-Ran, YFP-importin-beta, homogeneous, primary screen | 1.1% of 300,000 active | cell-free CFP-Ran/YFP-importin-beta FRET ratio | inhibition, % (concentration not given with the values);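 active means more than half of the replicate wells show a fall in the fluorescence ratio signal beyond about 16%, limit read from the data, passing the limit was not always enough; inconclusive means exactly half of the replicate wells pass the set limit; inactive means fewer than half of replicates pass the limit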
Runt-SMMHC FRET: blocks binding of human RUNX1 Runt domain to CBFb-SMMHC; Q01196+Q13951; Cerulean-Runt/Venus-CBFb-SMMHC FRET ratio 530/480, 1 h; inhibition, % at 20 µM; 0.74% of 220,000 active;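 active means mean inhibition across duplicate retests at 20 µM reaching about 50%, limit read from the data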;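 further: inhibitors lower the FRET ratio by blocking Runt binding to CBFb-SMMHC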
MEX-5 binding: C. elegans MEX-5 TCR-2 RNA binding activity; MEX-5/FITC-TCR2 RNA binding, fluorescence polarization; active compounds read low; AID 1832; 0.38% of 300,000 active; activity score (negative = inhibition of binding), % at 10 µM;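 active means inhibition past about -25% in most replicates, and total fluorescence under double the plate's negative control median, limit read from the data; inconclusive means replicates evenly split on the limit, or fluorescence at least double controls; inactive means too little inhibition in most replicates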
Target sequence (Q9XUB2 whole entry, looked up): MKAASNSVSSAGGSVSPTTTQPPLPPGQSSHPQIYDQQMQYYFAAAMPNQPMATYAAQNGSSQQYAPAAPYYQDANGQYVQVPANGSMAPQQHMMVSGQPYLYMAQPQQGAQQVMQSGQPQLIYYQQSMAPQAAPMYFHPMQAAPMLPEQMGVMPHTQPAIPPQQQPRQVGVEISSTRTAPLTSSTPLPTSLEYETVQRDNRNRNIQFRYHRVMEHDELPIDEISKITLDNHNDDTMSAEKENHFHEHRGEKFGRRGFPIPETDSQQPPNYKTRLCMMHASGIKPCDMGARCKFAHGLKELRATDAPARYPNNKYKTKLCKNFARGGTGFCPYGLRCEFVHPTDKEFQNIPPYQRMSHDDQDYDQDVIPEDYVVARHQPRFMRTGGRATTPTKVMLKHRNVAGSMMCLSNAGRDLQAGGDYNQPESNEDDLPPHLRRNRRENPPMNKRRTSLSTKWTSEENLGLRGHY
Of the large screens only hits and unclear results are named; the others gave an inactive call.

O=[N+]([O-])c1ccc2c(c1)N([O-])C1(CCCCC1)[N+]2=O	Runt-SMMHC FRET 73 (no result: LANA-H2A inh, RanGTP-Imp inh, MEX-5 binding)
O=C(c1ccc([N+](=O)[O-])cc1)c1cc2ccc(O)cc2oc1=O	none (no result: Runt-CBFb FRET, EBV gp42 inh, Runt-SMMHC FRET)
COC(=O)c1c(N)n(-c2ccc(NC(C)=O)cc2)c2nc3ccccc3nc12	Runt-SMMHC FRET 74
N#Cc1c(-c2ccncc2)c2c([nH]c1=O)-c1ccccc1OC2	RanGTP-Imp inh 56 (no result: Runt-SMMHC FRET)
COc1ccc(NC(=O)c2sc3nc(-c4cccnc4)ccc3c2N)cc1	EBV gp42 inh 84, MEX-5 binding -55
O=C(Nc1cccc(S(=O)(=O)NC2=NCCC2)c1)c1cc(-c2ccco2)nc2ccccc12	EBV gp42 inh 82
O=C(CN(Cc1ccc(Cl)cc1)S(=O)(=O)c1ccccc1)NCC1CCCO1 (stereo not drawn)	none (no result: Runt-CBFb FRET, EBV gp42 inh, Runt-SMMHC FRET)
COc1ccc(C(=O)/C=C/Nc2ccc([N+](=O)[O-])cc2C)cc1OC	MEX-5 binding -43
CC(C)Oc1ccc(CNC(=O)CCC(=O)N2CC(C)Sc3ccccc32)cc1 (stereo not drawn)	LANA-H2A inh 27 (no result: Runt-CBFb FRET, EBV gp42 inh, Runt-SMMHC FRET)
C=CCn1c(N)c(C(=O)Nc2ccccc2)c2nc3ccccc3nc21	RanGTP-Imp inh 18
O=C(N1CCOCC1)N1CCC(n2nnc3cc(F)ccc32)CC1	MEX-5 binding -27
CCOc1cc(/C=C(/NC(C)=O)C(=O)O)cc(Cl)c1OCc1cccc(Br)c1	none
C=CCn1c(SCC)nc(O)cc1=O	RanGTP-Imp inh inconclusive
COc1ccc(C2/C(=C(/O)c3ccc4c(c3)CC(C)O4)C(=O)C(=O)N2Cc2cccnc2)cc1 (stereo not drawn)	none (no result: Runt-CBFb FRET, EBV gp42 inh, Runt-SMMHC FRET)
CCCCC1(c2ccc(F)cc2)NC(=O)N(CC(=O)N2CCN(C(=O)c3ccco3)CC2)C1=O (stereo not drawn)	none (no result: Runt-CBFb FRET, EBV gp42 inh, Runt-SMMHC FRET)
COc1ccccc1C(=O)N/C(=C\c1ccc(Br)cc1)C(=O)NCCO	none
O=C1N=c2ccc(Br)cc2=C1c1sc(=O)[nH]c1O	MEX-5 binding -26 (no result: Runt-CBFb FRET, EBV gp42 inh, Runt-SMMHC FRET)
Nc1ccc2nc(CN3CCOCC3)[nH]c2c1	MEX-5 binding -64
COc1ccccc1N1C(C)=CC(=C(C#N)c2nc3ccccc3s2)C=C1C	EBV gp42 inh 164, MEX-5 binding -38
COCCNC(=O)c1c(N)n(CCCn2ccnc2)c2nc3ccccc3nc12	RanGTP-Imp inh 113
N#CC1=C(N)Oc2cc(N)ccc2C1c1ccc(Cl)cc1 (stereo not drawn)	RanGTP-Imp inh 61 (no result: Runt-CBFb FRET, EBV gp42 inh, Runt-SMMHC FRET)
CCOC(=O)C1=NNC(C(=O)c2ccc(Cl)cc2)C1c1ccc(OC)cc1 (stereo not drawn)	EBV gp42 inh 82
COc1cccc(C(=O)NNc2c3ccccc3nc3ccccc23)c1	RanGTP-Imp inh 16 (no result: Runt-CBFb FRET, EBV gp42 inh, Runt-SMMHC FRET)
O=C(OCC(=O)N1CCN(C(=O)c2ccco2)CC1)c1cc(-c2ccco2)nc2ccccc12	EBV gp42 inh 76
COc1ccccc1N=c1oc2cc(O)ccc2cc1C(=O)NCC1CCCO1 (stereo not drawn)	RanGTP-Imp inh 174
COc1ccc(C2C(C#N)=C(N)Oc3cccc(O)c32)cc1 (stereo not drawn)	RanGTP-Imp inh 51 (no result: Runt-CBFb FRET, EBV gp42 inh, Runt-SMMHC FRET)
COc1cc(C2C(C#N)=C(N)Oc3cc(N)ccc32)cc(OC)c1OC (stereo not drawn)	Runt-SMMHC FRET 81 (no result: RanGTP-Imp inh, MEX-5 binding)
COc1cc(OC)cc(C(=O)N[C@H](C(=O)Nc2ccc3c(c2)OCO3)C(C)C)c1	none
COCCNC(=O)c1c(N)n(-c2ccccc2)c2nc3ccccc3nc12	Runt-CBFb FRET 88, RanGTP-Imp inh 90
COc1cccc2cc(C(=O)NCC3CCCO3)c(=O)oc12 (stereo not drawn)	none
O=C1c2cccc3c(O)ccc(c23)C(=O)N1Cc1ccco1	EBV gp42 inh 172, MEX-5 binding inconclusive (no result: LANA-H2A inh)
Cc1ccc(NC(=O)Nc2ccc(F)cc2F)c(OC(F)F)c1	LANA-H2A inh 102
N#CC1=C(N)Oc2cc(N)ccc2C1c1cccnc1 (stereo not drawn)	RanGTP-Imp inh 24
O=C(/C(=C(\[O-])c1ccccc1)[n+]1ccc2ccccc2c1)c1ccccc1	EBV gp42 inh 74
COc1ccc(OC)c(C2=NOC(C(=O)Nc3cc(C)nn3-c3ccccc3)C2)c1 (stereo not drawn)	none
CCn1c(SCc2nc3sc(C(=O)O)c(C)c3c(=O)[nH]2)nnc1-c1ccc(Cl)cc1	LANA-H2A inh active
CCOc1ccc(NC(=O)CCCc2cc(-c3ccc(OCC)cc3)on2)cc1	none
O=C(Nc1ccccc1F)Nc1ccccc1OC(F)F	none
COC(=O)C1=CN(c2cc(C)cc(C)c2)C=C(C(=O)OC)C1c1ccc(OC)c(O)c1	none (no result: Runt-CBFb FRET, EBV gp42 inh, Runt-SMMHC FRET)
Cc1cc(C)n2nc(SCC(=O)N3CCC(C(=O)O)CC3)nc2n1	none (no result: Runt-CBFb FRET, EBV gp42 inh, RanGTP-Imp inh, Runt-SMMHC FRET, MEX-5 binding)
COc1cc(-n2c(N)c(C(=O)NCc3ccco3)c3nc4ccccc4nc32)cc(OC)c1OC	none
Cc1ccccc1Cn1ccc(NC(=O)c2cnn3c2NC(c2ccccc2)CC3C(F)(F)F)n1 (stereo not drawn)	LANA-H2A inh active, RanGTP-Imp inh inconclusive
C=CCSc1nc(N2CCOCC2)c2c(c1C#N)CC(C)(C)N(C)C2	RanGTP-Imp inh inconclusive (no result: LANA-H2A inh)
Cc1ccc(S(=O)(=O)Nc2ccc(C(=O)N3CCCC3)cc2)c(C)c1NS(C)(=O)=O	none (no result: Runt-CBFb FRET, EBV gp42 inh, Runt-SMMHC FRET)
O=C1NC(=S)N/C1=C/c1ccc2ccccc2c1	RanGTP-Imp inh 26 (no result: Runt-CBFb FRET, EBV gp42 inh, Runt-SMMHC FRET)
c1ccc2[nH]c(CN3CCOCC3)nc2c1	none
Fc1ccc(CSc2nnc3ccc(-c4ccncc4)nn23)cc1	none
CCOc1ncccc1C(=O)N(CC)CC(=O)NCc1ccc(Cl)cc1	none (no result: Runt-CBFb FRET, EBV gp42 inh, Runt-SMMHC FRET)
COc1ccc(C(=O)/C=C/Nc2ccc(S(=O)(=O)Nc3nc(C)cc(C)n3)cc2)c(OC)c1	Runt-SMMHC FRET 81
COc1cccc(/C=C2\SC(=S)N(CCCC(=O)NC3=NCCS3)C2=O)c1	MEX-5 binding -34 (no result: Runt-CBFb FRET, EBV gp42 inh, Runt-SMMHC FRET)
O=C(NCc1ccco1)c1cnn2c1NC(c1ccc(Br)cc1)CC2C(F)(F)F (stereo not drawn)	RanGTP-Imp inh 25
Cc1oc(-c2cccs2)nc1CN1CCC(CO)(CCOc2ccccc2)CC1	LANA-H2A inh 13
COc1cccc(N=c2oc3cc(O)ccc3cc2C(=O)NCC2CCCO2)c1 (stereo not drawn)	Runt-CBFb FRET 52, RanGTP-Imp inh 180, Runt-SMMHC FRET 90
CCSc1nc(N2CCOCC2)c2c(c1C#N)CC(C)(C)N(C)C2	Runt-CBFb FRET 95, Runt-SMMHC FRET 91
CCOC(=O)CSc1nc2cc(C(=O)OC)ccc2c(=O)n1CCN1CCOCC1	none
CNc1oc(-c2cccs2)nc1C#N	none
Cc1ccc(N(C(=O)NC2CCCCC2)C2=NCCCCC2)cc1	none
COc1ccccc1C(=O)N/C(=C\c1ccc2c(c1)OCO2)C(=O)NCCc1nc2ccccc2[nH]1	none
COC(=O)CSc1nc(N2CCOCC2)c2c(c1C#N)CC(C)(C)N(C)C2	RanGTP-Imp inh 18, Runt-SMMHC FRET 56
CC(Oc1ccc2c(-c3ccccc3)cc(=O)oc2c1)C(=O)NCCCn1ccnc1 (stereo not drawn)	none (no result: Runt-CBFb FRET, EBV gp42 inh, Runt-SMMHC FRET)
CNC(=S)Nc1cc(OC)c(NC(=O)c2ccco2)cc1OC	none
